# Published values collected from several papers.
# Compare with care: the assays were run in different laboratories.
# Cell line: HCT-116
# Effect on: cell growth or viability
SMILES,method,concentration,time,quantity,result
O=C1Nc2ccccc2C1=Nc1ccc(Cl)cc1,MTT,,48 h,IC50,> 100 µM
COc1ccc(C=NNC(=O)c2nc3ccccc3s2)cc1O,MTT,100 µM,48 h,cell death,33.5%
COc1cccc2c1C(=O)c1c(O)c3c(c(O)c1C2=O)C[C@@](O)(C(=O)CO)C[C@@H]3O[C@H]1C[C@H](N)[C@H](O)[C@H](C)O1,MTT,,24 h,IC50,1.06 µM
COc1cc(N=C2C(=O)N(Cc3ccccc3)c3ccccc32)cc(OC)c1,MTT,,48 h,IC50,8.73 µM
Oc1cccc(-c2nc(N3CCOCC3)c3oc4ncccc4c3n2)c1,CCK-8,1 µM,,inhibition,12.5%
O=c1[nH]cc(F)c(=O)[nH]1,MTT,100 µM,48 h,cell death,84.6%
CCOc1ccc(C(=O)CC(SCc2ccc(Cl)cc2)C(=O)OC)cc1 (centres unmarked),MTT,,48 h,EC50,70 µM
O=C1C(=Nc2ccc(Cl)cc2Br)c2ccccc2N1Cc1ccc([N+](=O)[O-])cc1,MTT,,48 h,IC50,24.9 µM
Nc1nc2ccc(-c3c/c(=N\c4ccccc4NC(=O)C4CCNC4)c4ccccc4o3)cc2o1 (centres unmarked),CCK-8,1 µM,,inhibition,62.6%
CCOc1ccc(-c2cc(C(=O)O)c(-c3ccc(Cl)cc3)o2)cc1,MTT,,48 h,EC50,78 µM
NCCC(=O)Nc1ccccc1/N=c1\cc(-c2ccc3c(c2)OCO3)oc2ccccc12,CCK-8,1 µM,,inhibition,10.8%
COc1cc(C=NNC(=O)c2nc3ccccc3s2)ccc1O,MTT,100 µM,48 h,cell death,44.6%
CCc1ccc(N=C2C(=O)Nc3ccccc32)cc1,MTT,,48 h,IC50,64.7 µM
C[C@H](N)C(=O)Nc1ccccc1/N=c1\cc(-c2ccc3c(c2)OCCO3)oc2c([N+](=O)[O-])cccc12,CCK-8,1 µM,,inhibition,12.7%
